In the library only some 2% were active in any assay of this set; here they are far more common.
M1 antag = antagonists of human M1 muscarinic receptor; P11229; CHO-K1 hM1, Fluo-8 calcium fluorescence, ACh EC80 antagonist; inhibition, % at 3 µM; hit rate 1.3% among 360,000; AID 588852;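 active means percent inhibition above its own plate's cutoff, namely the mean of that plate's compound wells plus 3 SD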;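 further: peak over basal fluorescence ratio during 140 s after agonist addition; 0% = ACh EC80 plus DMSO and 100% = DMSO alone without agonist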
Target sequence (P11229 whole entry, looked up): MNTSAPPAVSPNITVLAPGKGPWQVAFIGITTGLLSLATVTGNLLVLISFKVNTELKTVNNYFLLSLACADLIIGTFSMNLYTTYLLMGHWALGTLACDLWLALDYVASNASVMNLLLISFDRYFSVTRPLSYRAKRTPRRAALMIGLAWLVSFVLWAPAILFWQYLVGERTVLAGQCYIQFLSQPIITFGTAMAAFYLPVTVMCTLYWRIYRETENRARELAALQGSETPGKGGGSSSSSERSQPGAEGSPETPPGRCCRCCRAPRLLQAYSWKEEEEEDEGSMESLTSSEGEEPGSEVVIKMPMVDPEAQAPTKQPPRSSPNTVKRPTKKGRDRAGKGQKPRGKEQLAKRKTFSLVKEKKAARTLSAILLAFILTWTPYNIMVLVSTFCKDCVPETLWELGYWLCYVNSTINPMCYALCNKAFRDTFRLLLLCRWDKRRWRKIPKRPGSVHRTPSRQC
CHRM5 agonist = agonists of human muscarinic M5 receptor (CHRM5). CHO-K1 hM5 cells, Fluo-8 calcium fluorescence; 0% DMSO wells, 100% maximal acetylcholine response. activation, % at 3 µM. hit rate 0.19% among 360,000. AID 624037;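 active means activation above the run's mean over test compounds plus 3 SD, cut at about 23% in these data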;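 further: signal is peak over basal fluorescence ratio across the kinetic read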
CHRM1 agonist = activates human CHRM1 receptor; P11229; CHO-K1 hM1, Fluo-8 calcium fluorescence, agonist mode; 0% DMSO, 100% acetylcholine EC100; activation, % at 3 µM; hit rate 0.33% among 360,000;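 active means activation above the run's mean compound activation plus 3 SD, cut at about 16% in these data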;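 further: peak over basal fluorescence ratio within a 140 s kinetic read after compound addition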
CHRM1 PAM = potentiates human M1 receptor response to acetylcholine. CHO-K1 hM1, Fluo-8 calcium fluorescence, ACh EC20; 0% = ACh EC20, 100% = maximal ACh. hit rate 0.088% among 360,000. activation, % at 3 µM. P11229; in the data active means activation above about 19%, passing the limit was not always enough
CHRM5 antagonist = antagonists of human muscarinic M5 receptor (CHRM5); P08912; CHO-hM5 cells, Fluo-8 calcium fluorescence, ACh EC80; inhibition, % at 3 µM; hit rate 0.59% among 360,000;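 active means inhibition above a per-plate cutoff, the mean of that plate's test compounds plus 3 SD, cut at about 27% in these data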;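 further: 0% = acetylcholine EC80 with DMSO and 100% = DMSO without agonist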
M5 PAM = CHRM5 positive allosteric modulation; hit rate 0.3% among 360,000; activation, % at 3 µM; CHO-K1 hM5, Fluo-8 calcium, ACh EC20 PAM; 0% = ACh EC20, 100% = ACh EC100; AID 624038;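 active means activation above the run cutoff, the mean activation of all test compounds plus 3 SD, cut at about 18% in these data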
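System: CHO-K1 hM5 cells. Reagent: acetylcholine, EC20 level. Compound dosing: single dose, 3 µM nominal final test concentration. Timing: Post-acetylcholine fluorescence recording 140 s. Detection: Fluo-8 calcium fluorescence. Read-out: % activation, ACh-normalized. Benchmarks: ACh EC20 and EC100 wells. Repeats: singlicate, one well per test compound.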
Starred values were filed as active, the others as inactive.

`COc1cc(-c2nc3ccccn3c2/N=C/c2ccccc2)ccc1O` gave M1 antag -7, CHRM5 agonist 51*, CHRM1 agonist 27*, CHRM1 PAM -6, CHRM5 antagonist 3 and M5 PAM -12.
`CC1(C(=O)NCc2cccnc2)CCN1C(=O)c1cccc(F)c1` (centres undefined) gave M1 antag 12, CHRM5 agonist 0, CHRM1 agonist -3, CHRM1 PAM -5, CHRM5 antagonist 7 and M5 PAM 0.
Screening CCC(C)(C)NC(=O)C1CCN(S(=O)(=O)c2cccs2)CC1 returned M1 antag 11, CHRM5 agonist -1, CHRM1 agonist -4, CHRM1 PAM -10, CHRM5 antagonist 33* and M5 PAM -14.
For COc1cccc(N(C(=O)c2snc(C(N)=O)c2N)C(C(=O)NCc2ccccc2)c2ccc(O)cc2)c1 (centres undefined) the results were M1 antag 7, CHRM5 agonist -1, CHRM1 agonist -3, CHRM1 PAM -3, CHRM5 antagonist 31* and M5 PAM -12.
O=C(O)Cc1ccc(NC(=O)COc2ccc3ccccc3c2)cc1 was read as M1 antag 8, CHRM5 agonist -2, CHRM1 agonist -2, CHRM1 PAM -7, CHRM5 antagonist 19 and M5 PAM -6.
Screening c1ccc(Cc2noc(CN3CCCN(C4Cc5ccccc5C4)CC3)n2)cc1 returned M1 antag 100*, CHRM5 agonist -12, CHRM1 agonist -6, CHRM1 PAM -24, CHRM5 antagonist 32* and M5 PAM -31.
For COC(=O)c1cc[n+](CC(=O)c2ccccc2)cc1 the results were M1 antag -7, CHRM5 agonist 9, CHRM1 agonist 30*, CHRM1 PAM -1, CHRM5 antagonist 6 and M5 PAM -4.
Screening COC(=O)C(NC(=O)C(NC(=O)C1CCC(C)CC1)C(C)C)C(C)C (centres undefined) returned M1 antag -28, CHRM5 agonist -3, CHRM1 agonist -5, CHRM1 PAM 4, CHRM5 antagonist -8 and M5 PAM 3.
For CC1CCCN(CCCNC(=O)C2CCC(CNS(=O)(=O)c3cccc4nsnc34)CC2)C1 (centres undefined) the results were M1 antag 45*, CHRM5 agonist -11, CHRM1 agonist -5, CHRM1 PAM -19, CHRM5 antagonist -6 and M5 PAM -3.
`COC(=O)c1ccc(CN2CCN(CC(C)C)C(CCO)C2)cc1` (centres undefined) gave M1 antag 35*, CHRM5 agonist -9, CHRM1 agonist -8, CHRM1 PAM -17, CHRM5 antagonist 8 and M5 PAM -1.
For CCCCCCCCCC[n+]1cccc2c3ccccc3ccc21 the results were M1 antag 82*, CHRM5 agonist -9, CHRM1 agonist -3, CHRM1 PAM -23, CHRM5 antagonist 46* and M5 PAM -30.
For CCN(CC)CCCNc1nc(N)c([N+](=O)[O-])c(N2CCCCCC2)n1 the results were M1 antag 65*, CHRM5 agonist -7, CHRM1 agonist -11, CHRM1 PAM -35, CHRM5 antagonist 8 and M5 PAM -9.
C#CCn1cc(CNC[C@H]2O[C@@H](n3cnc4c(=O)[nH]c(N)nc43)[C@H](O)[C@@H]2O)c2ccccc21 was read as M1 antag -7, CHRM5 agonist 2, CHRM1 agonist -3, CHRM1 PAM -8, CHRM5 antagonist 0 and M5 PAM -4.
`CCN(CCCC(=O)c1ccc(F)cc1)CCc1ccccc1` gave M1 antag 59*, CHRM5 agonist -8, CHRM1 agonist -10, CHRM1 PAM -26, CHRM5 antagonist 5 and M5 PAM -5.
COc1ccc(C2/C=C\CN(C(=O)c3ccc(C)cc3)CC(=O)N2Cc2ccc(F)cc2)cc1 (centres undefined) was read as M1 antag -3, CHRM5 agonist 1, CHRM1 agonist 1, CHRM1 PAM 4, CHRM5 antagonist 0 and M5 PAM 18*.
CCCCN(CCCC)c1ccc(C(=O)c2ccccc2C(=O)O)c(O)c1 was read as M1 antag 5, CHRM5 agonist 10, CHRM1 agonist 37*, CHRM1 PAM -12, CHRM5 antagonist 3 and M5 PAM -2.
Clc1cccc(Cl)c1CSc1nnc(-c2ccncc2)s1 was read as M1 antag 43*, CHRM5 agonist 4, CHRM1 agonist 60*, CHRM1 PAM -25, CHRM5 antagonist 5 and M5 PAM 4.
O=C1C=CC(=Nc2cccc3c2C(=O)c2ccccc2-3)O1 was read as M1 antag -11, CHRM5 agonist 45*, CHRM1 agonist 4, CHRM1 PAM 5, CHRM5 antagonist 12 and M5 PAM -14.
Screening CN(C)Cc1ccccc1CNC(=O)c1ccc(Cl)c(S(=O)(=O)NC2CC2)c1 returned M1 antag -12, CHRM5 agonist 0, CHRM1 agonist -5, CHRM1 PAM 8, CHRM5 antagonist 5 and M5 PAM -2.
`Cn1nc(C(F)(F)F)c(-c2ccc(F)cc2)c1NC(=O)Nc1ccc(F)cc1` gave M1 antag 15, CHRM5 agonist -2, CHRM1 agonist 6, CHRM1 PAM -6, CHRM5 antagonist 33* and M5 PAM -23.
For COc1ccc(CN2C(=O)COc3ccccc3C2c2nc3ccccc3[nH]2)cc1 (centres undefined) the results were CHRM5 agonist -4, CHRM5 antagonist 2 and M5 PAM -4.
CC1(C(=O)O)CCCN1C(=O)c1cccc(C(F)(F)F)c1 (centres undefined) was read as M1 antag -10, CHRM5 agonist 0, CHRM1 agonist 1, CHRM1 PAM 5, CHRM5 antagonist -1 and M5 PAM -1.
Screening COc1ccc(C(CC(=O)c2ccccc2)S(=O)(=O)c2ccc(C)cc2)cc1 (centres undefined) returned M1 antag -16, CHRM5 agonist 1, CHRM1 agonist -6, CHRM1 PAM 9, CHRM5 antagonist -11 and M5 PAM 6.
`CCn1c(C)c(C(C)=O)c(N2CCN(c3ccccc3)CC2)nc1=S` gave M1 antag 10, CHRM5 agonist -8, CHRM1 agonist -4, CHRM1 PAM -15, CHRM5 antagonist -6 and M5 PAM -5.
`Cc1cc(C)nc(NCCCc2ccccc2)n1` gave M1 antag 7, CHRM5 agonist -2, CHRM1 agonist -5, CHRM1 PAM -6, CHRM5 antagonist 4 and M5 PAM -2.
For OC(C#CCN1CCCC1)(c1ccccc1)c1ccccc1 the results were M1 antag 100*, CHRM5 agonist -7, CHRM1 agonist -7, CHRM1 PAM -25, CHRM5 antagonist 99* and M5 PAM -17.
Screening CN(C)c1nccc(N(Cc2ccccc2)Cc2ccccc2)c1C#N returned M1 antag 55*, CHRM5 agonist -11, CHRM1 agonist -5, CHRM1 PAM -22, CHRM5 antagonist 5 and M5 PAM -15.

Source: PubChem BioAssay
